Assay results taken from ChEMBL document CHEMBL4513216, “Probing the Open Global Health Chemical Diversity Library for Multistage-Active Starting Points for Next-Generation Antimalarials” (ACS Infect Dis, 2020).

Assay: Toxicity liver stage against HepG2, at 10uM
Assay type: cell-based
Parameters: test concentration 10 uM, cell line HepG2-A16-CD81EGFP
Settings: human, HepG2-A16-CD81EGFP cells; read-out: INHIBITION
In short: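 Uninfected HepG2-A16-CD81EGFP cells, 3 × 10^3 per well, 1536-well, plated on prespotted compound at 10 μM final, parasite-free screening media added to match infected plates; puromycin 10 μM positive, DMSO 0.5% negative; run in parallel with 48 h PbLuc assay at 37 °C, 5% CO2; viability by CellTiter-Glo luminescence, normalized to controls.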

Compound | cytotoxicity at 10 µM [%]
Cc1cccc(CNC(=O)C2CCC(=O)N(Cc3ccccc3F)C2)n1 (stereo not drawn) | -3.75
COc1ccc2c(c1)nc1n2[C@@H](CNC(=O)c2cccnc2)COC1 | -3.74
Cc1ccccc1NC(=O)Nc1c[nH]c(=O)[nH]c1=O | 3.54
CCN1CCC(=O)N(C)Cc2cc(F)ccc21 | 9.78
COc1ccc2nnc(CCC(=O)Nc3nc4c(s3)CCCCC4)n2n1 | 4.98
COc1ncccc1C(=O)N1CC(c2nc(-c3ccco3)no2)C1 | 4.91
COC(=O)N1CCc2ccccc2C1C(=O)NCc1ccncc1 (stereo not drawn) | -4.83
CN(C)CC1CSCCCN1C(=O)c1ccc(-n2cccc2)cc1 (stereo not drawn) | 10
COC(C)(CNS(=O)(=O)c1cn(C)cn1)c1ccccc1F (stereo not drawn) | -8.39
COc1ccc(CC(=O)N2CCC3(CC2)CCN(CC(C)C)C3=O)cc1 | 1.11
N#Cc1cnc2ccccc2c1N1CCC(C(=O)O)CC1 | 4.28
CCN(CC)CCCNC(=O)c1nn(CC)cc1Cl | 10.8
CC(=O)NCCCn1ncc2c(C)cccc21 | 9.68
Cc1c(CN2CCCC(n3c(=O)oc4ccccc43)C2)cnn1C (stereo not drawn) | 6.62
O=C(NCCCN1CCOCC1)Nc1cnc2cc(Cl)ccc2c1O | 1.29
O=C(c1cnco1)N1C[C@@H]2CC[C@H](Oc3ccccc3F)[C@@H]2C1 | 5.22
COCCN1C(=O)CO[C@H]2CN(Cc3c[nH]nc3-c3ccccc3)C[C@@H]21 | -4.04
O=C(CC1OCCc2ccccc21)NCC1(O)CCCCC1 (stereo not drawn) | 1.07
COC(=O)N1CCC(NC2CCSCC2)C1 (stereo not drawn) | -8.23
Cc1cc(Br)ccc1C(=O)N(C)CCNS(C)(=O)=O | -54.1
COc1ccc(S(=O)(=O)NC(=O)c2ccccc2F)cc1OC | -2.72
Cn1cc(C(=O)N[C@@H]2CN(Cc3ccoc3)[C@@H]3CCCO[C@@H]32)cn1 | -104
CC(C)CNC(=O)[C@H]1CCS(=O)(=O)[C@@H]2CN(c3ncccn3)C[C@H]12 | -110
Cc1cnc(N2CCC3(C2)CN(S(=O)(=O)C2CC2)C3)nc1 | -106
CS(=O)(=O)N[C@@H]1CCO[C@]2(CCN(C(=O)c3cscn3)C2)C1 | -67.2
CCS(=O)(=O)N1CC[C@H]2O[C@@H](c3nnc(C)o3)CC[C@H]21 | -63.7

Compound | cytotoxicity at 10 µM [%]
Cc1ccc(N2C[C@H](C(=O)N3CCOCC3)[C@@H]3CCO[C@@H]3C2)nn1 | -66.8
CN(C)CC(=O)N1Cc2ncn(C)c2C(COCC2CCOCC2)C1 (stereo not drawn) | -71
O=C(CC1CC1)N1CCC2(CC1)CN(c1ncc(F)cn1)CCO2 | -72.8
CC(C)N(C)[C@@H]1CCN(C(=O)c2ccc[nH]2)[C@H]1Cc1cnn(C)c1 | -72
O=C(c1cscn1)N1CCC2(CCN(Cc3nccs3)CC2)CC1 | -71
Cn1ncc2c1C(COCC1CC1)CN(Cc1ccoc1)C2 (stereo not drawn) | -1.21
O=C(C1CCOCC1)N1CC[C@H]2C[C@@H](c3ccncn3)O[C@@H]2C1 | -0.748
O=C(c1ccncc1)N1CCC2(CC1)CC(Oc1cccnc1)CO2 (stereo not drawn) | -3.66
O=C(Cc1ccsc1)N1CCN(CCOc2ccccc2)CC1 | -4.6
CC/C(C)=C/CCN1CCN(C)C2(CCNC(=O)CC2)C1 (stereo not drawn) | -48.2
CCN(Cc1nccn1C)C(=O)c1ccc(NCC(C)C)nc1 | -2.2
NC(=O)N1CCCC(C(=O)N2CCN(c3nsc4ccccc34)CC2)C1 (stereo not drawn) | 7.86
CC1(C)CNC(=O)c2nc(-c3n[nH]c(=O)[nH]3)[nH]c2C1 | -4.07
CCN(CC)Cc1cc(C(=O)N2CC(C)(C)[C@@](C)(O)C2)c(C)o1 | 1.07
CCc1ncc(C(=O)NCC2CCN(Cc3ccncc3)CC2)cn1 | 8.12
COc1cccc([C@H]2CN(CCCS(=O)(=O)N(C)C)C[C@@H]2N)c1 | -1.18
O=C(NCCc1cccnc1)c1ccc2nccn2c1 | -38.6
CC(C)CN1CCCn2nc(CNC(=O)Cc3cccc(O)c3)cc2C1 | 4.69
O=C(NCC(F)F)c1ccc(S(=O)(=O)NCCc2cn[nH]c2)cc1 | 5.5
C=C(Cl)CN(C)C1CCN(CCc2ccccn2)CC1 | -2.93
Cc1ccc(-c2cc(CNC(=O)N3CCCN(C)CC3)on2)cc1 | -5.19
Cc1cccc(C2(C(=O)NC(C)Cn3ccnc3)CC2)c1 (stereo not drawn) | 0.742
COc1c(C2CCCN2C(=O)c2c(C)noc2C(C)C)c(C)nn1C (stereo not drawn) | 8.88
Cc1cnn(CC(=O)N2CCCN(c3nc(C)cs3)CC2)c1 | -4.71
COc1c(CNCc2ccc(OCC(N)=O)cc2)c(C)nn1C | -3.81
Cc1oc(C(=O)O)cc1S(=O)(=O)Nc1ccc(Cl)c(F)c1 | -5.92

Compound | cytotoxicity at 10 µM [%]
CCn1c(C(=O)N2CCN(CC(C)O)CC2)cc2ccccc21 (stereo not drawn) | -8.96
Cc1nc(C)n(CC2CN(Cc3cccc4c3OCCO4)CCO2)n1 (stereo not drawn) | -1.99
CCc1ncc2c(n1)CN(Cc1nc(-c3ccsc3)no1)CC2 | -4.99
N#Cc1ccccc1CN1CCCCC1Cn1cncn1 (stereo not drawn) | -4.13
Cc1ccc(CN2C(=O)CCC23CCC(NC2CCOC2)CC3)cc1 (stereo not drawn) | -3.04
O=C(c1ccco1)N1C[C@@H]2[C@@H](C1)OCC(=O)N2Cc1cccnc1 | 3.04
O=C1CCC2(CCN(c3ncc(F)cn3)CC2)N1Cc1ccncc1 | 5.02
Cc1noc([C@H]2C[C@H]3OCC[C@H]3N(Cc3ccc(F)cc3)C2)n1 | -76.4
COCC1c2c(cnn2C)CCN1Cc1ccco1 (stereo not drawn) | 2.32
O=C(N[C@@H]1CN[C@H]2CCCO[C@H]21)c1cccnc1 | 5.25
CCOCC1CN(C(=O)c2ccncn2)Cc2cnn(CC)c21 (stereo not drawn) | -68.3
O=C(N[C@@H]1CN(c2ncccn2)C[C@@H]2CCCO[C@@H]21)c1ccncc1 | 2.29
COCC1CN(CC2CC2)Cc2nccn2C1 (stereo not drawn) | -76
Cc1cccc(CN2C[C@@H]3COC[C@]3(CNC(=O)C3CC3)C2)c1 | -107
COC[C@]12COC[C@H]1CN(Cc1cc(OC)cc(OC)c1)C2 | -6.33
Cc1cccc(CN2C[C@H](OCc3ccccn3)[C@H]3COC[C@H]32)n1 | -92.6
Cn1cc(C(=O)N2CC[C@@H]3[C@@H]2CCN3Cc2ccncc2)cn1 | -75.3
c1cc(COC[C@]23COC[C@H]2CN(Cc2ccsc2)C3)ccn1 | -90.9
Cc1ccc(N2CCCc3sc(C(=O)NCCC#N)nc32)nn1 | 11.6
COCC(=O)N1C[C@@H](OCc2ccncc2)[C@@H]2OCCC[C@@H]21 | -0.182
Cc1cccc(CN2CCc3nnc(CN4CCCC4=O)n3CC2)n1 | 5.31
CN1CCS(=O)(=O)[C@@H]2CCN(C(=O)CC(C)(C)C)CC[C@@H]21 | 1.2
O=C(c1ccncc1)N1CCCn2c(CN3CCCC3)nnc2C1 | -76.9
CN1C[C@H](NC(=O)c2cscn2)[C@@H]2OCCC[C@@H]21 | -112
CCCSCC(=O)N1C[C@H]2CC[C@@H](C1)N(Cc1ccccn1)C2=O | 3.32
O=C1Nc2ccccc2CN(CC=Cc2ccccc2)C12CCNC2 (stereo not drawn) | 2.96
